# Source: ChEMBL document CHEMBL1148734, “Structure-activity relationships of phenyl-furanyl-rhodanines as inhibitors of RNA polymerase with antibacterial activity on biofilms” (J Med Chem, 2007)
# The source made the active and inactive calls. No cut-off for these calls is given here.
# What was measured:
# [1] = Inhibition of Escherichia coli RNA polymerase sigma-70 factor
# Escherichia coli [2] = assay: Antibacterial activity against Escherichia coli tolC CGSC 5633; assay type: functional
# Escherichia coli [3] = assay: Inhibition of RNA polymerase sigma-70 transcription in Escherichia coli at 10 uM; assay type: functional
# [4] = tested on: Staphylococcus epidermidis; assay: Antibacterial activity against Staphylococcus epidermidis CIP 105777; assay type: functional
# Staphylococcus aureus [5] = assay: Antibacterial activity against multidrug resistant Staphylococcus aureus 49589; assay type: functional
# In short: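 Broth microdilution MIC following CLSI. Compounds were predissolved in DMSO and tested as serial 2-fold dilutions at final 100 to 0.4 µg/mL. Inoculum was 5 × 10⁵ CFU/mL, and plates were read after 18 h at 37 °C.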
# CHO = assay: Cytotoxicity against CHO cells; assay type: cell-based, Cricetulus griseus; conditions: chinese hamster
# In short: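 CHO cells grown in RPMI with 5% fetal calf serum, then exposed to compounds 24 h at 37 °C without serum. MTT added at 300 µg/mL final, 3 h at 37 °C dark; acidified isopropanol added, 1 h at room temperature; OD at 595 nm.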
# [6] = tested on: Staphylococcus epidermidis; assay: Antibacterial activity against Staphylococcus epidermidis RP62A; assay type: functional
# [7] = tested on: Staphylococcus epidermidis; assay: Antibacterial activity against Staphylococcus epidermidis 40004; assay type: functional
# Clostridioides difficile = assay: Antibacterial activity against Clostridium difficile DSM 1296; assay type: functional
# Streptococcus pneumoniae = assay: Antibacterial activity against Streptococcus pneumoniae CIP 103566; assay type: functional
# [8] = tested on: Staphylococcus epidermidis; assay: Antibacterial activity against Staphylococcus epidermidis 48155; assay type: functional
# Staphylococcus aureus [9] = assay: Antibacterial activity against Staphylococcus aureus CIP 76.25; assay type: functional
# Bacillus anthracis = assay: Antibacterial activity against Bacillus anthracis 9131; assay type: functional
# Albumin = Albumin (Homo sapiens, UniProt P02768); assay: Binding affinity to HSA by SPR method; assay type: ADME; conditions: isolated protein
# Albumin, sequence (P02768 whole entry): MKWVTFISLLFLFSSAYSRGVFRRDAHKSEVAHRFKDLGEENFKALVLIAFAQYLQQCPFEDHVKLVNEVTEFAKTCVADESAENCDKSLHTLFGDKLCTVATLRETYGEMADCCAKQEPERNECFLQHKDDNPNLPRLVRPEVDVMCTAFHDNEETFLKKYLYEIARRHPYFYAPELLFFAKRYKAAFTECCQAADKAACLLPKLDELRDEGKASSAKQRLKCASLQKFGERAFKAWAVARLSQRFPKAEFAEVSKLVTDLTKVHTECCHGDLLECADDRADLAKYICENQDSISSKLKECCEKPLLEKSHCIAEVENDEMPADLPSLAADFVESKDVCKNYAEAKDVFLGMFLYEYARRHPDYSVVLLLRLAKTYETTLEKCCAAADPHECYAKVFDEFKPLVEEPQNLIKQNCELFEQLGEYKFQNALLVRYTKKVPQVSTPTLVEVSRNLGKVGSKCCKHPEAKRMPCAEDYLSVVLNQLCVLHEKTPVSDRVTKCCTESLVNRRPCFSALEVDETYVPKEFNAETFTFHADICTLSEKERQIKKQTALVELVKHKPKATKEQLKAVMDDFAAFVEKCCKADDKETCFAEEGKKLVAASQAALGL
# In short: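 SPR at 25 °C; HSA amine-coupled on CM5 chip (9000–11 000 RU). Compounds at 50 µM in PBS with 5% DMSO, 30 µL/min, duplicate 60 s injections over HSA and reference surfaces. Double referencing with buffer blanks; DMSO bulk correction from calibration curve (4.5–5.8% DMSO).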
# Escherichia coli [10] = assay: Antibacterial activity against Escherichia coli tolC CGSC 5633 in presence of 1% HSA; assay type: functional, organism-based
# [11] = tested on: Staphylococcus epidermidis; assay: Antibacterial activity against Staphylococcus epidermidis 40004 biofilms assessed as bacterial count per well at 8 times MIC after 24 hrs; assay type: functional
# In short: (§1)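 Biofilms from 10⁷ CFU/mL inoculum in MHB grown 24 h at 37 °C, rinsed, then exposed 24 h at 37 °C without shaking in MHB to compound at 8× MIC. Washed, DMSO-lysed, ATP bioluminescence read (luciferase/D-luciferin buffer, pH 7.25). Strain-specific luminescence-to-Log₁₀ CFU/well equations used; triplicate.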
# [12] = tested on: Staphylococcus epidermidis; assay: Antibacterial activity against Staphylococcus epidermidis RP62A biofilms assessed as bacterial count per well at 8 times MIC after 24 hrs; assay type: functional; in short: as §1
# [13] = tested on: Staphylococcus epidermidis; assay: Antibacterial activity against Staphylococcus epidermidis 48155 biofilms assessed as bacterial count per well at 8 times MIC after 24 hrs; assay type: functional; in short: as §1
Structure (SMILES),IC50 [1] [µM],MIC (Escherichia coli [2]) [µg/mL],inhibition at 10 µM (Escherichia coli [3]) [%],MIC [4] [µg/mL],MIC (Staphylococcus aureus [5]) [µg/mL],Activity (CHO),MIC [6] [µg/mL],MIC [7] [µg/mL],MIC (Clostridioides difficile) [µg/mL],MIC (Streptococcus pneumoniae) [µg/mL],MIC [8] [µg/mL],MIC (Staphylococcus aureus [9]) [µg/mL],MIC (Bacillus anthracis) [µg/mL],Activity (Albumin),Activity (Escherichia coli [10]),log10CFU/ml [11],log10CFU/ml [12],log10CFU/ml [13],Activity (Staphylococcus aureus [5])
C=CCN1C(=O)/C(=C/c2ccc(C)o2)SC1=S,≥ 100,≥ 100,3,≥ 100,–,–,–,–,–,–,–,–,–,–,–,–,–,–,–
C=CCN1C(=O)/C(=C/c2ccc(-c3ccc(O)cc3)o2)SC1=S,–,3.13,84,12.5,25,>= 100 ug ml-1,12.5,12.5,50,25,12.5,6.25,6.25,–,–,–,–,–,–
C=CCN1C(=O)/C(=C/c2c[nH]c3c(C(=O)O)cccc23)SC1=S,–,≥ 100,95,25,50,>= 100 ug ml-1,25,25,25,50,25,50,12.5,–,–,–,–,–,–
C=CCN1C(=O)/C(=C/c2ccc(-c3ccc(C(=O)O)cc3)o2)SC1=S,–,12.5,98,3.13,≥ 100,>= 100 ug ml-1,3.13,6.25,≥ 100,≥ 100,3.13,≥ 100,3.13,Active,inactive,–,–,–,–
C=CCN1C(=O)/C(=C/c2ccc(-c3cccc(C(=O)O)c3)o2)SC1=S,–,6.25,97,3.13,25,>= 100 ug ml-1,12.5,25,12.5,50,25,12.5,6.25,Active,inactive,–,–,–,–
O=C(O)c1ccc(/C=C2\SC(=S)N(Cc3ccco3)C2=O)cc1,87,≥ 100,5,≥ 100,–,–,–,–,–,–,–,–,–,–,–,–,–,–,–
C=CCN1C(=O)/C(=C/c2ccc(-c3ccc(CCC(=O)O)cc3)o2)SC1=S,–,12.5,68,25,25,>= 100 ug ml-1,25,25,50,≥ 100,12.5,25,12.5,Active,inactive,–,–,–,–
C=CCN1C(=O)/C(=C/c2cc(C)n(-c3cccc(C(=O)O)c3)c2C)SC1=S,–,50,100,25,25,>= 100 ug ml-1,25,50,6.25,25,25,50,6.25,–,–,2.3,2.8,1.8,–
C=CCN1C(=O)/C(=C/c2cccc(C(=O)O)c2)SC1=S,≥ 100,≥ 100,–,≥ 100,–,–,–,–,–,–,–,–,–,–,–,–,–,–,–
C=CCN1C(=O)/C(=C/c2ccc(-c3ccc(C(=O)O)c(Cl)c3)o2)SC1=S,–,25,100,6.25,50,>= 100 ug ml-1,6.25,6.25,12.5,12.5,12.5,50,3.13,Active,inactive,–,–,–,–
C=CCN1C(=O)/C(=C/c2cccc(-c3cccc(C(=O)O)c3)c2)SC1=S,–,≥ 100,26,25,25,>= 100 ug ml-1,25,50,12.5,≥ 100,50,≥ 100,12.5,–,–,–,–,–,–
C=CCN1C(=O)/C(=C/c2ccc(-c3ccccc3)o2)SC1=S,–,3.13,46,≥ 100,≥ 100,>= 100 ug ml-1,≥ 100,–,≥ 100,≥ 100,–,≥ 100,0.78,–,–,–,–,–,–
CCN1CCN(C(=O)N[C@@H](C(=O)N[C@@H]2C(=O)N3[C@@H]2SC(C)(C)[C@@H]3C(=O)O)c2ccccc2)C(=O)C1=O,–,–,–,–,–,–,–,–,–,–,–,–,–,–,–,–,–,–,inactive
CC[C@H]1OC(=O)[C@H](C)[C@@H](O[C@H]2C[C@@](C)(OC)[C@@H](O)[C@H](C)O2)[C@H](C)[C@@H](O[C@@H]2O[C@H](C)C[C@H](N(C)C)[C@H]2O)[C@](C)(O)C[C@@H](C)C(=O)[C@H](C)[C@@H](O)[C@]1(C)O,–,–,–,–,–,–,–,–,–,–,–,–,–,–,–,–,–,–,inactive
C=CCN1C(=O)/C(=C/c2ccc(-c3ccc(C(N)=O)cc3)o2)SC1=S,–,1.56,102,≥ 100,≥ 100,>= 100 ug ml-1,≥ 100,–,≥ 100,≥ 100,–,≥ 100,12.5,–,–,–,–,–,–
CCn1cc(C(=O)O)c(=O)c2cc(F)c(N3CCNCC3)cc21,–,–,–,–,–,–,–,–,–,–,–,–,–,–,–,–,–,–,inactive
Cc1nnc(SCC2=C(C(=O)O)N3C(=O)[C@@H](NC(=O)Cn4cnnn4)[C@H]3SC2)s1,–,–,–,–,–,–,–,–,–,–,–,–,–,–,–,–,–,–,inactive
C=CCN1C(=O)/C(=C/c2ccc(-c3ccc(C(=O)NO)cc3)o2)SC1=S,–,25,100,≥ 100,≥ 100,>= 100 ug ml-1,≥ 100,–,≥ 100,25,–,≥ 100,50,–,–,–,–,–,–
CCC[C@@H]1C[C@@H](C(=O)N[C@@H]([C@H]2O[C@H](SC)[C@H](O)[C@@H](O)[C@H]2O)[C@H](C)Cl)N(C)C1,–,–,–,–,–,–,–,–,–,–,–,–,–,–,–,–,–,–,inactive
C=CCN1C(=O)/C(=C/c2cc(C)n(CC)c2C)SC1=S,≥ 100,≥ 100,5,≥ 100,–,–,–,–,–,–,–,–,–,–,–,–,–,–,–
